Sampled rows, rich in hits. Any-hit rate of the full collection: about 1.4%.
GSTO1 inh: inhibitors of recombinant GSTO1, primary screen, counter-screen for RBBP9 inhibitor project, biochemical, fluorescence polarization; inhibition, % at 5.96 µM; AID 1974, 2009; activity-based probe fluorescence polarization; Glutathione S-transferase omega-1 (Homo sapiens), P78417; 300,000 tested, 1.1% active;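 active = inhibition above the campaign mean inhibition plus 3 SD, cut at about 35% in these data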;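 also: 0% = GSTO1-1 with DMSO and 100% = wells lacking GSTO1-1 enzyme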
Apaf-1 inh: inhibitors of human Apaf-1 apoptosome, primary screen, biochemical, DEVD-Rh110 fluorescence, uHTS | reconstituted apoptosome caspase-3 activity | inhibition, % at 20 µM | 330,000 tested, 0.71% active | AID 489030, 2010; active = inhibition of at least 40% at 20 µM;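 also: plate controls were DMSO wells for no effect and DEVD-CHO caspase inhibitor wells for full effect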
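Material: reconstituted apoptosome with Apaf-1, cytochrome c, caspase-9, procaspase-3, dATP; medium: pH 7.5 Hepes buffer with CHAPS, BSA, DTT; also added: cytochrome c and DEVD-Rh110 substrate; timing: 30 min plus 50 min, RT; signal: Rh110 fluorescence intensity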
Redox H2O2 prof: compounds producing H2O2 with reducing agent – biochemical, NIH compound library profiling, artefact control for MLSCN library redox annotation, primary screen; DTT-dependent redox cycling H2O2, phenol red/HRP absorbance; 100% = 100 µM peroxide control, 0% = buffer; activation, % at 10 µM; 200,000 tested, 0.03% active;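 active = activation of at least 50% relative to the plate's high and low controls in the primary single-dose screen; inactive = activation below 50%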;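 also: compound incubated with DTT at 0.8 mM final as the reducing agent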
SUMO HTRF inh: inhibitors of in vitro SUMOylation cascade, primary screen, biochemical, HTRF, uHTS; SUMO-conjugating enzyme UBC9 (Homo sapiens), P63279; HTRF SUMOylation assay, SAE1/SAE2 + UBC9; inhibition, % at 35 µM; 290,000 tested, 0.36% active; AID 2006, 2009; in the data active = inhibition above about 50%, passing the limit was not always enough
HKDC1 inh: HKDC1 hexokinase inhibitors, primary screen, biochemical, fluorescence, uHTS; recombinant HKDC1, G6PDH/diaphorase resazurin coupled fluorescence; inhibition, % at 20 µM; 340,000 tested, 0.16% active; AID 493160, 2011;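 active = inhibition above about 35% when tested at 20 µM, limit read from the data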;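 also: plate controls were DMSO wells with enzyme for no effect and DMSO wells lacking enzyme for full effect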
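Test system: Recombinant HKDC1 (HK5) hexokinase enzyme, produced in-house | Input: HKDC1 at 5 µg/mL | Buffer or medium: Tris pH 8.0 buffer with MgCl2, Tween-20, BSA, BME | Schedule: 90 min reaction incubation at room temperature, dark | Technique: Resazurin-to-resorufin fluorescence via G6PDH and diaphorase coupling, 525/613 nm | Controls: DMSO wells with and without enzyme mix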
HKDC1 act conf2: HKDC1 hexokinase activators, confirmation, biochemical, single concentration | inhibition, % at 20 µM | recombinant HKDC1, G6PDH/diaphorase resazurin fluorescence; hits give low values | 740 tested, 14% active | shares compounds with HKDC1 inh;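 active = inhibition at or below a set negative limit, negative inhibition meaning the enzyme was activated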
Active calls of the source: *; ? = inconclusive; . = not tested or not shown.

SMILES	GSTO1 inh	Apaf-1 inh	Redox H2O2 prof	SUMO HTRF inh	HKDC1 inh	HKDC1 act conf2
Cc1cc([N+](=O)[O-])nn1CC(=O)N/N=C/c1ccc(O)cc1O	15	-10	.	15	-49	-2
CCN(CC)C(=O)CSc1nnc(-c2ccccn2)n1-c1ccccc1OC	5	-27	.	-12	-1	.
CCOCCOc1cc(NCc2ccccc2)c2ncn(C(C)C)c2c1	.	.	.	.	17	.
Cn1c(SCC(=O)Nc2ccc3nc(SCC(=O)N4CCCC4)sc3c2)nnc1-c1ccc(N)cc1	.	.	1	27	33	-29
O=[N+]([O-])c1ccc(Sc2nc3ccccc3o2)c([N+](=O)[O-])c1	12	9	0	2	35*	30
Cc1ccc(O)c(CO)n1	0	1	.	-1	-7	.
COc1ccc(CCN=CC2=C(O)CC(C)(C)CC2=O)cc1	-2	3	2	21	-2	.
Cc1nc2c(c(=O)c3ccccc3n2C)c(=O)n1-c1ccccc1	5	-16	.	14	51*	56
Clc1cccc(C2Nc3cccc4cccc(c34)N2)c1Cl	14	11	.	31	9	.
Fc1ccc(N=C2NN=C(c3cc(F)ccc3F)CS2)cc1	-5	.	0	-30	-218	-132*
CC(=O)Nc1ccc(S(=O)(=O)NCCC(=O)Nc2ccc(C)c(F)c2)cc1	8	8	.	-5	-1	.
O=C1NN(c2ccccc2)C(=O)/C1=C/c1ccc(Sc2ccc(Cl)cc2)o1	22	5	.	20	42*	10
CC(CN1C(C)CCCC1C)OC(=O)c1ccccc1F (configuration not stated)	-2	-2	.	8	-3	.
O=C1/C(=C/Nc2cccc([N+](=O)[O-])c2)CCc2ccccc21	10	-17	0	41	41*	5
CSc1cccc(NC(=O)CCS(=O)(=O)c2cccc3nonc23)c1	3	2	.	7	-1	.
CCN(CC)c1ccc(/C=N/N2C(C)CCCC2C)c(O)c1 (configuration not stated)	-5	17	.	2	2	.
Cc1c(Cc2ccccc2)sc(NC(=O)Cc2ccccc2)c1C(N)=O	-4	0	-4	.	-52	-7
COc1ccccc1N(C)S(=O)(=O)c1ccc(Cl)c(C(=O)NCC2(N(C)C)CCCCC2)c1	2	6	.	.	42*	-28
Cc1ccc(N=C2C(=S)N(c3ccc(C)cc3)C(=N)N2/N=C/c2ccc(Cl)cc2)cc1	-1	12	2	2	-119	-45*
CN(Cc1ccccc1)C(=O)c1[nH]cnc1C(=O)N[C@@H](Cc1ccccc1)C(=O)OC(C)(C)C	-1	18	.	-9	0	.
Cc1nn(CCC#N)c(NC(=O)c2ccc(Cl)cc2)c1P(=O)(Nc1ccc([N+](=O)[O-])cc1)N1CCOCC1 (configuration not stated)	-2	-3	0	11	-8	.
C=CCNC(=S)N/N=C(\C)c1ccccn1	2	-33	0	-44	-44	-6
CN(C)CCCNCCCNC(=O)/C(=N\O)c1ccccc1	-6	4	.	-23	-5	.
NC(=NCc1ccc2c(c1)OCO2)NC(=O)c1ccccc1	.	6	14	32	29	17
CC1CCCCC1NC(=O)CCN1C(=O)C2C3C=CC(C3)C2C1=O (configuration not stated)	-7	0	.	3	-6	.
SMILES	GSTO1 inh	Apaf-1 inh	Redox H2O2 prof	SUMO HTRF inh	HKDC1 inh	HKDC1 act conf2
Oc1ccc2ccccc2c1C=Nc1ccccc1Br	27	5	.	-5	38*	10
Cn1cc(S(=O)(=O)N2CCOCC2)cc1C(=O)O	.	5	.	.	-9	.
O=C(O)c1cc(O)c2c(c1)C(=O)c1cccc(O)c1C2=O	50*	-1	6	32	40*	-2
COc1ccc(CNC(=O)CCCNC(=O)c2ccc(Cl)cc2)cc1OC	-1	1	.	3	5	.
O=C(NC(=S)NNC(=O)c1cnccn1)c1ccc(F)cc1	2	-18	0	-67	-48	-36*
O=C(NCc1ccccc1)c1nncc(-c2ccccc2)n1	.	-15	.	.	-8	.
CCN(CC)c1ccc(NC(=O)c2ccccc2Br)cc1S(=O)(=O)Nc1ccccc1OC	-10	17	3	-4	-43	-28
Cc1ccc(-n2nc3c(N4CCC(C(=O)NCc5ccccc5C)CC4)nnc(C)c3c2C)cc1	5	34	.	.	6	.
C#CCOCCOCCOCCNc1nc(N2CCOCC2)nc(N2CCN(C(=O)CCCCCCCCCCNC(=O)[C@@H]([C@H](C)CC)n3cc(CCCCCN)nn3)CC2)n1	2	20	.	.	1	.
COc1nc(Nc2cccc(C(F)(F)F)c2)nc(OC)n1	0	0	0	22	4	.
O=C(Nc1ccc(Cl)c(Cl)c1)Nc1nnc(-c2ccncc2)s1	-29	.	1	12	41*	-5
COc1ccc(S(=O)(=O)N2CCC(C(=O)N[C@@H](C)C(=O)NCc3ccccc3OC)CC2)cc1	-1	-1	.	5	-5	.
O=C(O)c1cc(N2N=C(C(F)(F)F)/C(=C/C=C/c3ccco3)C2=O)ccc1Cl	.	.	-1	?	46*	57
COCCn1c(-c2ccc(F)cc2)nc2cccnc21	28	0	.	12	5	.
O=C(Nc1ccc(Nc2ccncc2)cc1)c1ccc(Nc2ccnc3ccc([N+](=O)[O-])cc23)cc1	.	.	.	69*	44*	-7
CCCCC(=O)Nc1sc2c(c1-c1nc3ccccc3s1)CCN(C(C)=O)C2	.	.	-1	-4	.	.
O=C(O)c1ccc(S(=O)(=O)c2ccc3c(c2)C(=O)N(c2ccc(O)cc2)C3=O)cc1	15	-14	.	-11	-10	.
COC1=C(Br)C(=O)c2ncccc2C1=O	.	.	.	.	56*	65
COc1ccc(NC(=O)Cc2c[nH]c3ccccc23)cc1S(=O)(=O)N1CCOCC1	28	1	0	-14	-2	.
Nn1cnnc1N/N=C/c1cc(Br)cc(Br)c1O	-20	10	-2	-35	-52	-32*
NC1=C(Cl)C(=O)c2ccc(S(N)(=O)=O)cc2C1=O	.	.	.	.	-134	-43*

Screening results (PubChem BioAssay)
